From PubChem
Shown are actives, neighbours in structure and some others; about 5.7% of the full set was active somewhere.
Mdm2-MdmX inh = inhibitors of human Mdm2-MdmX association, primary screen, cell-based, luminescence, split luciferase, SaOS-2, uHTS. Protein Mdm4 (Homo sapiens) + E3 ubiquitin-protein ligase Mdm2 (Homo sapiens), …. SaOS-2 split-luciferase Mdm2/MdmX complementation. inhibition, % at 8 µM. 3% of 330,000 active. AID 485346, 2010;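 active = inhibition of at least 50% at 8 µM in the primary screen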
Target sequence (O15151 whole entry, looked up): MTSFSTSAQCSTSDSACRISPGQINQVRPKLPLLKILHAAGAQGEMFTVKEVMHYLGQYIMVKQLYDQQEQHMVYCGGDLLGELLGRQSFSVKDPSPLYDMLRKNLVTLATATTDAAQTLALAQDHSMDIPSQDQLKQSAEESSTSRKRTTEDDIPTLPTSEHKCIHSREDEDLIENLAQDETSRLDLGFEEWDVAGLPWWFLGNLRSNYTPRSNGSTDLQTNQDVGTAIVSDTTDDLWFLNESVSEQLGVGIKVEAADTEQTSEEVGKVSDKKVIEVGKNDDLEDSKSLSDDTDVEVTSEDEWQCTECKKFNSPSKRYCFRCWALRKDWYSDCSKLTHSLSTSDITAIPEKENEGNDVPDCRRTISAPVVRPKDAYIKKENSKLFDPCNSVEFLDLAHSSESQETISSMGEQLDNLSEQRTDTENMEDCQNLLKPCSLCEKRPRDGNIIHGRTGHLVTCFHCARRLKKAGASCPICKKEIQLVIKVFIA
Target sequence (Q00987 whole entry, looked up): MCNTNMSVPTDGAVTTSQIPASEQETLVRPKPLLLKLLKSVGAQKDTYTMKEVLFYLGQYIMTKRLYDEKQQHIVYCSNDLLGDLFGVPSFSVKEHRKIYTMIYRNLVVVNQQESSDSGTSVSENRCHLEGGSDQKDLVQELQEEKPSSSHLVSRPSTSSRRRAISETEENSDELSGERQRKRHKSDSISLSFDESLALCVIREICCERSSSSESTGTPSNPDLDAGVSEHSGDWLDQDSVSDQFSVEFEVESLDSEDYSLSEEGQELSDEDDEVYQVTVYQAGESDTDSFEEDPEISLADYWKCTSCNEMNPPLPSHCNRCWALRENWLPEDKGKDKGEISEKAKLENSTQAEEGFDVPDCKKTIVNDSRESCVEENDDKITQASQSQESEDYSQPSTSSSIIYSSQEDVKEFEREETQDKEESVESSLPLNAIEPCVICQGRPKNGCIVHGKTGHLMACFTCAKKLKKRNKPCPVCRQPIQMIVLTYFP
Beta cell apopt = inhibitors of cytokine-induced beta cell apoptosis, primary screen, luminescence; protection from apoptosis, % (test concentration not listed); 0.8% of 300,000 active; INS-1E cytokine-induced death, ATP luminescence, 48 h; percent of positive-control rescue, neutral wells zero; AID 435005, 2010;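 active = Every replicate reaches about 75%, or at least half do and their mean reaches it too, limit read from the data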;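 note: 0% = cytokine-treated negative control wells and 100% = positive control rescue; higher means more ATP so stronger rescue from cytokine killing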
CSC inhib = cancer stem cell viability inhibitors, primary screen, luminescence; cancer stem cell-like cells viability; 1.1% of 300,000 active; inhibition, % at 7.5 µM; in the data active = inhibition above about 75%; tested in HMLE shEcad cells
SKKanGAS inh = S. pyogenes SKKanGAS growth inhibitors in kanamycin, primary screen, streptokinase expression inhibitor project, SKKanGAS strain, BacTiter-Glo luminescence | 6 h | AID 1662, 2009 | inhibition, % at 7.5 µM | 1.3% of 300,000 active;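 active = mean replicate score, as percent of positive control median, at least 50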;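 note: strain carries kanamycin resistance gene driven by streptokinase promoter and grows in 40 µg/ml kanamycin; loss of luminescence reflects streptokinase promoter inhibition or plain growth inhibition; 0% = median of DMSO wells and 100% = positive control at its reference dose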
T cruzi repl = inhibitors of intracellular T. cruzi growth, primary screen, luminescence, NIH3T3 host cells. T. cruzi beta-gal in NIH3T3, 90 h. inhibition, % (no concentration beside the values). 1.4% of 300,000 active. AID 1885, 2009;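 active = mean inhibition across valid replicates above about 55%, limit read from the data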;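 note: signal also drops with host cell toxicity which is not excluded here; 0% = plate median of DMSO wells and 100% = zero luminescence signal; higher percent means less beta-gal luminescence so fewer parasites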
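Read-out: Parasite load inhibition, % | Test system: Mouse NIH/3T3 fibroblasts infected with β-gal-expressing T. cruzi Tulahuen C4 | Amount: 5,000 cells/well | Medium: DMEM, 2% fetal bovine serum | Signal: GalScreen β-gal luminescence, detergent lysis, 60 min | Timing: 3 h attach, ≥90 h co-culture | Also added: Tulahuen C4 trypomastigotes, 5000/well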
Calb FLC = C. albicans growth inhibition with fluconazole, primary screen, CaCi-2 strain, Alamar Blue fluorescence; growth inhibition, % (no concentration beside the values); AID 1979, 2009; 0.57% of 300,000 active; C. albicans CaCi-2 (fluconazole-resistant clinical isolate) + fluconazole, 48 h;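 active = growth inhibition above about 58% in most replicates, limit read from the data, passing the limit was not always enough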;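 note: all wells also contain fluconazole at 8 µg/ml as a sub-toxic cotreatment; 0% = median of DMSO wells and 100% = median of geldanamycin control wells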
Mdm2 MdmX conf = Mdm2-MdmX complex disruptors, retested hits, confirmation, luminescence, single concentration; shares compounds with Mdm2-MdmX inh; inhibition, % at 8 µM; Mdm2-MdmX binding, luminescent assay; 55% of 10,000 active; in the data active = inhibition above about 40%
Full FLuc ctr = full-length luciferase signal inhibition, confirmation, counter-screen for Mdm2/MdmX interaction inhibitor project, cell-based, single concentration, SaOS-2; 77% of 6,200 active; inhibition, % at 8 µM; shares compounds with Mdm2-MdmX inh; SaOS-2 full-length luciferase counterscreen, luminescence; AID 504607, 2011;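 active = mean inhibition at 8 µM reaching about 37%, which flags the compound as non-specific, limit read from the data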;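 note: p53-null SaOS-2 cells with luciferase driven by a doxycycline-inducible promoter; compound on cells about two nights before reading with doxycycline added after day one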
Starred values were filed as active, the others as inactive; ? = inconclusive; . = no result given.

SMILES	Mdm2-MdmX inh	Beta cell apopt	CSC inhib	SKKanGAS inh	T cruzi repl	Calb FLC	Mdm2 MdmX conf	Full FLuc ctr
C=CCNC(=O)c1ccc2c(c1)S(=O)(=O)c1ccccc1C2=O	24	7	16	1	-11	10	.	.
CC(C)COc1ccc(C(=O)Nc2sc3c(c2C(=O)O)CC(C)(C)OC3)cc1	51*	-6	.	34	-50	9	47*	82*
O=C(CN1C(=O)/C(=C/c2ccccc2F)Sc2ccccc21)NCCCN1CCOCC1	8	.	-17	-5	13	3	.	.
O=C(N/N=C/c1cccc2ccccc12)c1n[nH]c2c1CCCC2	66*	3	-1	5	-46	0	65*	85*
COc1ccc(-c2cc3c(=O)n(CC(=O)NC4CCN(Cc5ccccc5)CC4)ncn3n2)cc1	69*	8	-8	-13	46	-4	13	.
CCC(=O)Nc1ccc(Nc2nc(C)c([N+](=O)[O-])c(Nc3ccc(NC(=O)CC)cc3)n2)cc1	64*	.	9	66*	3	-3	74*	80*
COc1ccc(-c2nc(-c3ccc(NC(=O)c4ccc(Br)o4)cc3)no2)cc1OC	78*	.	79*	10	13	-3	-21	.
O=C(N/N=C(\Cc1ncc[nH]1)c1ccccc1)c1cccnc1	54*	7	100*	.	.	3	64*	33
Cn1nnnc1Sc1ncnc2scc(-c3ccsc3)c12	100*	-4	.	.	.	.	85*	53*
CCN(CC)CCN(C(=O)c1ccc2c(c1)CCCC2)c1nc2cc(OC)c(OC)cc2s1	53*	1	-3	-4	26	4	46*	37*
CCCNC(=O)c1ccccc1NC(=O)c1ccc2c(c1)NC(=O)C(C)S2 (stereo not given)	53*	.	45	?	?	10	68*	72*
Oc1ccc(Nc2nc(N3CCCC3)c3ccccc3n2)cc1	85*	99*	.	4	59*	3	16	.
Cc1ccc(NNC(=O)c2cc(C)on2)c(C)c1	-25	0	26	-1	23	4	.	.
CCN1CCN(c2nc3sc4c(c3c(=O)n2-c2ccc(OC)cc2)CCCCC4)CC1	19	2	-14	-5	38	19	.	.
COc1ccc(-c2csc3nc(C(C)(C)C)oc(=O)c23)cc1OC	13	-1	-10	-19	-19	9	.	.
N#CCC(=O)Nc1ccc(C(=O)OC(C(=O)Nc2cc(C(F)(F)F)ccc2Cl)c2ccccc2)cc1 (stereo not given)	52*	-6	14	61*	3	.	39	71*
COc1cc2c(cc1OC)CN(C(=O)CN1CCN(S(=O)(=O)c3ccc(C)c(C)c3)CC1)CC2	41	2	-10	-10	10	-2	.	.
Cc1cc2c(NC3CCCCC3)ncnc2s1	30	18	-16	0	-29	2	.	.
CCOc1ccc(-n2cc(-c3ccccc3)c3c(N4CCOCC4)ncnc32)cc1	74*	14	104*	28	-1	-6	65*	83*
CC(NC(=O)/C(C#N)=C/c1cn(-c2ccccc2)nc1-c1ccc(F)cc1)c1ccccc1 (stereo not given)	17	1	5	2	31	4	.	.
Cc1ccc(S(=O)(=O)N2CCCCC2)cc1C(=O)N(C)CC(=O)Nc1ccc(Cl)c(C(F)(F)F)c1	55*	19	42	3	28	-10	68*	49*
O=C(/C(N=Nc1cccc([N+](=O)[O-])c1)=C(/O)c1ccc(Br)cc1)C(F)(F)F	96*	105*	99*	84*	24	-3	88*	25
Cc1cccc(-n2c(=O)[nH]c3c(C(N)=O)nc(-c4ccccc4Cl)nc32)c1	2	0	-12	3	15	32	.	.
COc1ccc(-n2ccnc2CN2CCCC(CO)(Cc3cccc(OC)c3)C2)cc1 (stereo not given)	0	7	-5	17	4	-1	.	.
O=C(O)COc1c(-c2ccco2)oc2ccccc2c1=O	-14	0	-4	-2	-9	-4	.	.
SMILES	Mdm2-MdmX inh	Beta cell apopt	CSC inhib	SKKanGAS inh	T cruzi repl	Calb FLC	Mdm2 MdmX conf	Full FLuc ctr
Cc1[nH]nc2c1-c1nc3ccccc3nc1C(C)(C)C2	50*	-8	.	15	13	39	27	.
Cc1nc(N2CCN(C)CC2)c2c(C)c(C(=O)Nc3ccc(C)c(F)c3)sc2n1	50*	-11	10	-13	38	-7	34	.
CCC1C(=O)N=C(SCC(=O)Nc2nc3ccccc3s2)NC1=O (stereo not given)	72*	-2	-21	-5	-5	6	18	.
Cc1ccc(Cl)cc1NC(=O)C(=O)N/N=C/c1ccc2c(c1)OCO2	-4	0	2	.	.	-27	.	.
COc1ccccc1/C=C1\SC(=S)N(CCC(=O)Nc2ccc(C(=O)O)c(O)c2)C1=O	-22	-1	4	31	1	-2	.	.
COC(=O)N1C(=O)[C@@](c2ccccc2)(C2CCCC2)N1C(=O)OC	74*	1	22	-1	-19	3	35	.
Cc1cc(C)c(S(=O)(=O)c2c(C)cccc2C)c(Cl)n1	2	-2	1	-5	47	-16	.	.
CC(CCc1ccccc1)NC(=O)COC(=O)c1ccc(S(C)(=O)=O)c([N+](=O)[O-])c1 (stereo not given)	81*	-46	23	1	46	-24	83*	55*
COCCCNCC#CCOc1ccc(OC)cc1	100*	-1	-29	3	9	-17	-1	.
COc1cc(Cl)ccc1NC(=S)N(CCCN1CCOCC1)Cc1cn(C)c2ccccc12	55*	-12	8	0	17	25	22	.
COc1ccc2sc(N(CCCN(C)C)C(=O)c3ccc(C(=O)c4ccccc4)cc3)nc2c1	26	.	18	-5	54	-8	.	.
C=CCN1C(=O)N/C(=C/c2ccc(C)o2)C1=O	7	14	4	7	-7	8	.	.
CCOC(=O)C1CCN(C(=O)c2ccc3c(c2)NC(=O)/C(=C/c2ccccc2)S3)CC1	16	-4	6	6	9	3	.	.
